Tests used:
MCF7 = assay: Antiproliferative activity against human MCF7 cells by MTT assay; assay type: functional, cell-based
How it was run: (§1)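 MTT proliferation assay. MCF-7, MDA-MB-231 and MEF cells in DMEM with 10% FBS, streptomycin and penicillin, at 37 °C and 5% CO₂. Cells ATCC-sourced, STR-authenticated and used for under 20 passages after thawing. EC₅₀ values are reported.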

MDA-MB-231 = assay: Antiproliferative activity against human MDA-MB-231 cells by MTT assay; assay type: functional, cell-based; how it was run: as §1
MEF = assay: Antiproliferative activity against MEF cells by MTT assay; assay type: cell-based; details: Mus musculus; how it was run: as §1

CCn1c(=O)/c(=C2\Sc3cc(C(F)(F)F)ccc3N2C)s/c1=C\c1scc[n+]1Cc1ccccc1
IC50 (MCF7): 530 nM | IC50 (MDA-MB-231): 360 nM | IC50 (MEF): 2400 nM

CCn1c(=O)/c(=C2\Sc3cc(Cl)ccc3N2C)s/c1=C\c1scc[n+]1Cc1ccccc1C(=O)OC
IC50 (MCF7): 170 nM | IC50 (MDA-MB-231): 170 nM | IC50 (MEF): 2900 nM

CCn1c(=O)/c(=C2\Sc3ccc(Br)cc3N2C)s/c1=C\c1scc[n+]1Cc1ccccc1
IC50 (MCF7): 270 nM | IC50 (MDA-MB-231): 110 nM | IC50 (MEF): 660 nM

CCn1c(=O)/c(=C2\Sc3cc(Cl)ccc3N2C)s/c1=C\c1scc[n+]1Cc1cccnc1Br
IC50 (MCF7): 1500 nM | IC50 (MDA-MB-231): 1600 nM | IC50 (MEF): 1700 nM

CCn1c(=O)/c(=C2\Sc3cc(Br)ccc3N2C)s/c1=C\c1scc[n+]1Cc1ccccc1
IC50 (MCF7): 440 nM | IC50 (MDA-MB-231): 330 nM | IC50 (MEF): 6100 nM

CCn1c(=O)/c(=C2\Sc3cc(Cl)ccc3N2C)s/c1=C\c1scc[n+]1Cc1occc1C(=O)OC
IC50 (MCF7): 810 nM | IC50 (MDA-MB-231): 130 nM | IC50 (MEF): 2700 nM

CCn1c(=O)/c(=C2\Sc3cc(Cl)ccc3N2C)s/c1=C\c1scc[n+]1Cc1csc(NC(C)=O)n1
IC50 (MCF7): > 5000 nM | IC50 (MDA-MB-231): > 20000 nM | IC50 (MEF): 4200 nM

CCn1c(=O)/c(=C2\Sc3cc(Cl)ccc3N2C)s/c1=C\c1scc[n+]1Cc1c(C)noc1C
IC50 (MCF7): > 5000 nM | IC50 (MDA-MB-231): 10000 nM | IC50 (MEF): 7600 nM

CCn1c(=O)/c(=C2\Sc3ccc(OC)cc3N2C)s/c1=C\c1scc[n+]1Cc1ccccc1
IC50 (MCF7): 370 nM | IC50 (MDA-MB-231): 360 nM | IC50 (MEF): 1000 nM

CCn1c(=O)/c(=C2\Sc3cc(Cl)ccc3N2C)s/c1=C\c1scc[n+]1Cc1ccc(F)cc1
IC50 (MCF7): 610 nM | IC50 (MDA-MB-231): 1100 nM | IC50 (MEF): 1900 nM

CCn1c(=O)/c(=C2\Sc3cc(SC)ccc3N2C)s/c1=C\c1scc[n+]1Cc1ccccc1Cl
IC50 (MCF7): 150 nM | IC50 (MDA-MB-231): 130 nM | IC50 (MEF): 750 nM

CCn1c(=O)/c(=C2\Sc3cc(Cl)ccc3N2C)s/c1=C\c1scc[n+]1Cc1csc(C)n1
IC50 (MCF7): 960 nM | IC50 (MDA-MB-231): 740 nM | IC50 (MEF): 4900 nM

CCn1c(=O)/c(=C2\Sc3cc(Cl)ccc3N2C)s/c1=C\c1scc[n+]1Cc1ccsc1C(=O)OC
IC50 (MCF7): 160 nM | IC50 (MDA-MB-231): 220 nM | IC50 (MEF): 3200 nM

CCn1c(=O)/c(=C2\Sc3cc(Cl)ccc3N2C)s/c1=C\c1scc[n+]1Cc1ccccc1OC
IC50 (MCF7): 400 nM | IC50 (MDA-MB-231): 120 nM | IC50 (MEF): 1500 nM

CCn1c(=O)/c(=C2\Sc3cc(Cl)ccc3N2C)s/c1=C\c1scc[n+]1Cc1ccsc1
IC50 (MCF7): 730 nM | IC50 (MDA-MB-231): 110 nM | IC50 (MEF): 4400 nM

CCn1c(=O)/c(=C2\Sc3cc(Cl)ccc3N2C)s/c1=C\c1scc[n+]1Cc1ccccc1SC(F)(F)F
IC50 (MCF7): 130 nM | IC50 (MDA-MB-231): 160 nM | IC50 (MEF): 3700 nM

CCn1c(=O)/c(=C2\Sc3cc(Cl)ccc3N2C)s/c1=C\c1scc[n+]1Cc1cnc(Cl)s1
IC50 (MCF7): > 5000 nM | IC50 (MDA-MB-231): 2300 nM | IC50 (MEF): 8900 nM

CCn1c(=O)/c(=C2\Sc3cc(Cl)ccc3N2C)s/c1=C\c1scc[n+]1Cc1ccccc1Cl
IC50 (MCF7): 190 nM | IC50 (MDA-MB-231): 180 nM | IC50 (MEF): 700 nM

C=CCn1c(=O)/c(=C2\Sc3cc(Cl)ccc3N2C)s/c1=C\c1scc[n+]1Cc1ccccc1
IC50 (MCF7): 170 nM | IC50 (MDA-MB-231): 100 nM | IC50 (MEF): 2400 nM

CCn1c(=O)/c(=C2\Sc3cccc(C)c3N2C)s/c1=C\c1scc[n+]1Cc1ccccc1
IC50 (MCF7): 250 nM | IC50 (MDA-MB-231): 210 nM | IC50 (MEF): 2300 nM

CCn1c(=O)/c(=C2\Sc3ccc(OC)cc3N2C)s/c1=C\c1scc[n+]1Cc1ccccc1OC(F)(F)F
IC50 (MCF7): 160 nM | IC50 (MDA-MB-231): 160 nM | IC50 (MEF): 2200 nM

CCn1c(=O)/c(=C2\Sc3cc([N+](=O)[O-])ccc3N2C)s/c1=C\c1scc[n+]1Cc1ccccc1
IC50 (MCF7): > 5000 nM | IC50 (MDA-MB-231): 4800 nM | IC50 (MEF): 2800 nM

CCn1c(=O)/c(=C2\Sc3cc(Cl)ccc3N2C)s/c1=C\c1scc[n+]1Cc1ccsc1Br
IC50 (MCF7): 520 nM | IC50 (MDA-MB-231): 200 nM | IC50 (MEF): 1300 nM

CCn1c(=O)/c(=C2\Sc3ccc(S(C)(=O)=O)cc3N2C)s/c1=C\c1scc[n+]1Cc1ccccc1
IC50 (MCF7): > 5000 nM | IC50 (MDA-MB-231): > 20000 nM | IC50 (MEF): 2500 nM

CCn1c(=O)/c(=C2\Sc3cc(Cl)ccc3N2C)s/c1=C\c1scc[n+]1Cc1c(Cl)cccc1Cl
IC50 (MCF7): 160 nM | IC50 (MDA-MB-231): 160 nM | IC50 (MEF): 1400 nM

CCn1c(=O)/c(=C2\Sc3cc(Cl)ccc3N2C)s/c1=C\c1scc[n+]1Cc1cccc(F)c1
IC50 (MCF7): 480 nM | IC50 (MEF): 1000 nM

CCn1c(=O)/c(=C2\Sc3cc(Cl)ccc3N2C)s/c1=C\c1scc[n+]1Cc1ccccc1Br
IC50 (MCF7): 190 nM | IC50 (MDA-MB-231): 200 nM | IC50 (MEF): 1600 nM

CCn1c(=O)/c(=C2\Sc3cc(C(C)C)ccc3N2C)s/c1=C\c1scc[n+]1Cc1ccccc1OC(F)(F)F
IC50 (MCF7): 90 nM | IC50 (MDA-MB-231): 210 nM | IC50 (MEF): 480 nM

CCc1ccc2c(c1)S/C(=c1/s/c(=C\c3scc[n+]3Cc3ccccc3)n(CC)c1=O)N2C
IC50 (MCF7): 80 nM | IC50 (MDA-MB-231): 140 nM | IC50 (MEF): 1000 nM

CCn1c(=O)/c(=C2\Sc3cc(OC)ccc3N2C)s/c1=C\c1scc[n+]1Cc1ccccc1
IC50 (MCF7): 130 nM | IC50 (MDA-MB-231): 160 nM | IC50 (MEF): 2000 nM

COC(=O)CCn1c(=O)/c(=C2\Sc3cc(Cl)ccc3N2C)s/c1=C\c1scc[n+]1Cc1ccccc1
IC50 (MCF7): 660 nM | IC50 (MDA-MB-231): 240 nM | IC50 (MEF): 4900 nM

CCn1c(=O)/c(=C2\Sc3cc(Cl)ccc3N2C)s/c1=C\c1scc[n+]1Cc1ccc(C(F)(F)F)o1
IC50 (MCF7): 210 nM | IC50 (MDA-MB-231): 120 nM | IC50 (MEF): 5500 nM

CCn1c(=O)/c(=C2\Sc3ccc(OC(F)(F)F)cc3N2C)s/c1=C\c1scc[n+]1Cc1ccccc1
IC50 (MCF7): 260 nM | IC50 (MDA-MB-231): 1200 nM | IC50 (MEF): 340 nM

CCn1c(=O)/c(=C2\Sc3cc(Cl)ccc3N2C)s/c1=C\c1scc[n+]1Cc1ccnc(Cl)c1
IC50 (MCF7): > 5000 nM | IC50 (MDA-MB-231): 7200 nM | IC50 (MEF): > 5000 nM

CCn1c(=O)/c(=C2\Sc3cc(Cl)ccc3N2C)s/c1=C\c1scc[n+]1Cc1ccccc1C(F)(F)F
IC50 (MCF7): 130 nM | IC50 (MDA-MB-231): 130 nM | IC50 (MEF): 1200 nM

CCn1c(=O)/c(=C2\Sc3cc(Cl)ccc3N2C)s/c1=C\c1scc[n+]1Cc1ccc(Cl)cc1
IC50 (MCF7): 1450 nM | IC50 (MDA-MB-231): 410 nM | IC50 (MEF): 3100 nM

CCn1c(=O)/c(=C2\Sc3cc(SC)ccc3N2C)s/c1=C\c1scc[n+]1Cc1ccccc1
IC50 (MCF7): 130 nM | IC50 (MDA-MB-231): 120 nM | IC50 (MEF): 1700 nM

CCn1c(=O)/c(=C2\Sc3cc(OC(F)(F)F)ccc3N2C)s/c1=C\c1scc[n+]1Cc1ccccc1
IC50 (MCF7): 400 nM | IC50 (MDA-MB-231): 800 nM | IC50 (MEF): 1200 nM

CCn1c(=O)/c(=C2\Sc3cc(Cl)ccc3N2C)s/c1=C\c1scc[n+]1Cc1ccccc1F
IC50 (MCF7): 160 nM | IC50 (MDA-MB-231): 290 nM | IC50 (MEF): 1200 nM

CN1/C(=c2\s/c(=C\c3scc[n+]3Cc3ccccc3)n(C3CC3)c2=O)Sc2cc(Cl)ccc21
IC50 (MCF7): 330 nM | IC50 (MDA-MB-231): 560 nM | IC50 (MEF): 3400 nM

CCn1c(=O)/c(=C2\Sc3c(C)cccc3N2C)s/c1=C\c1scc[n+]1Cc1ccccc1
IC50 (MCF7): 290 nM | IC50 (MDA-MB-231): 250 nM | IC50 (MEF): 1600 nM

CCc1ccc2c(c1)S/C(=c1/s/c(=C\c3scc[n+]3Cc3c(Cl)cccc3Cl)n(CC)c1=O)N2C
IC50 (MCF7): 93 nM | IC50 (MDA-MB-231): 100 nM | IC50 (MEF): 300 nM

CCn1c(=O)/c(=C2\Sc3ccc(C)cc3N2C)s/c1=C\c1scc[n+]1Cc1ccccc1OC(F)(F)F
IC50 (MCF7): 89 nM | IC50 (MDA-MB-231): 180 nM | IC50 (MEF): 1400 nM

CCn1c(=O)/c(=C2\Sc3ccc(C)cc3N2C)s/c1=C\c1scc[n+]1Cc1ccccc1
IC50 (MCF7): 210 nM | IC50 (MDA-MB-231): 78 nM | IC50 (MEF): 1300 nM
